Source: ChEMBL document CHEMBL3817726, “Chemically Diverse Group I p21-Activated Kinase (PAK) Inhibitors Impart Acute Cardiovascular Toxicity with a Narrow Therapeutic Window” (J Med Chem, 2016)
One block for each molecule: values may come before it.

Legend:
[1] = biological target: Serine/threonine-protein kinase PAK 1/PAK 2 (Homo sapiens, UniProt Q13177+Q13153); test: Inhibition of PAK1/2 in human EBC1 cells assessed as phosphorylation of MEK1 at serine 298 after 2 hrs by HTRF assay; assay type: cell-based
Mus musculus [2] = test: fCmax in mouse at 100 mg/kg, ip; assay type: ADME, organism-based; conditions: in vivo
Procedure, shortened: (§1)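 Mouse tolerability studies at multiple doses, oral or intraperitoneal. Minimum unbound plasma concentration associated with adverse effects (total Cmax converted to unbound) compared with IC50 for inhibition of MEK1 S298 phosphorylation in cells.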

[3] = biological target: Serine/threonine-protein kinase PAK 1 (Homo sapiens, UniProt Q13153); test: Inhibition of human recombinant N-terminal 6-His-tagged PAK1 kinase domain (249 to 545 residues) expressed in Escherichia coli BL21(DE3) assessed as phosphorylation of coumarin labeled FRET peptide substrate at Ser/Thr19 preincubated for 10 mins followed by ATP addition measured after 60 mins by Z'-LYTE assay
Sequence of Serine/threonine-protein kinase PAK 1 (Q13153 whole entry, the tested form may be a part): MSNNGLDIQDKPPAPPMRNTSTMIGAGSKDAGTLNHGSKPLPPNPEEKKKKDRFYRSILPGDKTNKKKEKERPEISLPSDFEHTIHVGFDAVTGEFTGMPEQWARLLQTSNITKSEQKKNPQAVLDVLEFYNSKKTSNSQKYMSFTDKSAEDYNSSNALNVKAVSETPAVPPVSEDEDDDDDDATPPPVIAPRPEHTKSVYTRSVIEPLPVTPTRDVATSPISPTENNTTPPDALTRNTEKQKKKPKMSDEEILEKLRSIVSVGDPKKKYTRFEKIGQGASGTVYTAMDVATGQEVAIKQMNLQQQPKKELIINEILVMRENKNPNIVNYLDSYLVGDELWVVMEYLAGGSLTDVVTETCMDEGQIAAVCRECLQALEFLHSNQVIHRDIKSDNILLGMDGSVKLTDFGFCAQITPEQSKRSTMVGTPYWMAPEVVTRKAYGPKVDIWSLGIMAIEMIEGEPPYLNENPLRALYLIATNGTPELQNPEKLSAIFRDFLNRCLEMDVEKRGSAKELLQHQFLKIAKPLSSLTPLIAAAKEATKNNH

[4] = Cmax in mouse at 100 mg/kg, ip; assay type: ADME, organism-based; set-up: dose 100 mg/kg, route intraperitoneal; conditions: in vivo
[5] = Fraction unbound in mouse plasma at 100 mg/kg, ip; assay type: ADME, organism-based
[6] = biological target: Serine/threonine-protein kinase PAK 2 (Homo sapiens, UniProt Q13177); test: Inhibition of human recombinant PAK2 assessed as phosphorylation of coumarin labeled FRET peptide substrate at Ser/Thr19 preincubated for 10 mins followed by ATP addition measured after 60 mins by Z'-LYTE assay
Sequence of Serine/threonine-protein kinase PAK 2 (Q13177 whole entry): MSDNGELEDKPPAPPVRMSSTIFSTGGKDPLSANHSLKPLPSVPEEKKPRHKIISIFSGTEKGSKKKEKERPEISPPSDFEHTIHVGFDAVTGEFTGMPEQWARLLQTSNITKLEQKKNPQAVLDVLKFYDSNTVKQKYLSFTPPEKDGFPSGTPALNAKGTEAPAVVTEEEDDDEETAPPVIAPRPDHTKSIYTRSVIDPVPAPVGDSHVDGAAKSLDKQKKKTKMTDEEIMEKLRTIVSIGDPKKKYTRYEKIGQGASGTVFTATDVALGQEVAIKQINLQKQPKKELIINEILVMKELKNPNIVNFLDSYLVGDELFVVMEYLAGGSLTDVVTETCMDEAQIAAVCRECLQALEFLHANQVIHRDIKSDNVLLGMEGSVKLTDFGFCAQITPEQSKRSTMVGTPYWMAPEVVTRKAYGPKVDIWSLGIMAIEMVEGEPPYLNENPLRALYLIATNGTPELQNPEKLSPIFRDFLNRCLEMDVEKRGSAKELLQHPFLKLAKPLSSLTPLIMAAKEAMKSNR

[7] = Ratio of fCmax associated with acute adverse effect in mouse at 25 mg/kg, ip to IC50 for PAK1/2-mediated phosphorylation of MEK1 at serine 298 in human EBC1 cells
[8] = Cmax associated with acute adverse effect in mouse at 50 mg/kg, ip; assay type: ADME, organism-based; set-up: dose 50 mg/kg, route intraperitoneal; conditions: in vivo
Procedure, shortened: (§2)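 Mouse tolerability studies tested multiple doses, given orally or intraperitoneally. Plasma drug concentrations were measured, including at a 15 min time point. The minimum concentration associated with adverse clinical signs or death was taken as the adverse Cmax and was converted to an unbound value.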

[9] = Fraction unbound in mouse plasma at 25 mg/kg, ip; assay type: ADME, organism-based
Mus musculus [10] = test: fCmax associated with acute adverse effect in mouse at 25 mg/kg, ip; assay type: ADME, organism-based; conditions: in vivo; procedure, shortened: as §1
[11] = Fraction unbound in mouse plasma at 150 to 300 mg/kg, ip; assay type: ADME, organism-based
[12] = Cmax associated with acute adverse effect in mouse at 150 to 300 mg/kg, ip; assay type: ADME, organism-based; conditions: in vivo; procedure, shortened: as §2
Mus musculus [13] = test: fCmax associated with acute adverse effect in mouse at 150 to 300 mg/kg, ip; assay type: ADME, organism-based; conditions: in vivo; procedure, shortened: as §1
[14] = Ratio of fCmax associated with acute adverse effect in mouse at 150 to 300 mg/kg, ip to IC50 for PAK1/2-mediated phosphorylation of MEK1 at serine 298 in human EBC1 cells
Procedure, shortened: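 Mice were dosed at multiple levels, orally or intraperitoneally, and monitored for acute adverse signs. The minimum unbound plasma Cmax associated with adverse effects was converted from total drug concentration and compared with the cellular IC50 for phospho-MEK1 S298 inhibition.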

[15] = Cmax associated with acute adverse effect in rat; assay type: ADME, organism-based; conditions: in vivo
Mus musculus [16] = test: Toxicity in mouse assessed as slow blood flow at 60 to 80 mg/kg, po; assay type: organism-based; conditions: in vivo
[17] = Cmax associated with acute adverse effect in mouse at 60 to 80 mg/kg, po; assay type: ADME, organism-based; conditions: in vivo; procedure, shortened: as §2
Mus musculus [18] = test: fCmax associated with acute adverse effect in mouse at 60 to 80 mg/kg, po; assay type: ADME, organism-based; conditions: in vivo; procedure, shortened: as §1
Rattus norvegicus [19] = organism: Rattus norvegicus; test: Toxicity in rat assessed as hypoactivity; assay type: organism-based; conditions: in vivo
[20] = Fraction unbound in mouse plasma at 60 to 80 mg/kg, po; assay type: ADME, organism-based
Rattus norvegicus [21] = organism: Rattus norvegicus; test: Toxicity in rat assessed as slow blood flow; assay type: organism-based; conditions: in vivo
Rattus norvegicus [22] = organism: Rattus norvegicus; test: Toxicity in rat assessed as darkened blood; assay type: organism-based; conditions: in vivo
Rattus norvegicus [23] = organism: Rattus norvegicus; test: fCmax associated with acute adverse effect in rat; assay type: ADME, organism-based; conditions: in vivo
Rattus norvegicus [24] = organism: Rattus norvegicus; test: Toxicity in rat assessed as hunched posture; assay type: organism-based; conditions: in vivo
Mus musculus [25] = test: Toxicity in mouse assessed as hunched posture at 60 to 80 mg/kg, po; assay type: organism-based; conditions: in vivo
Mus musculus [26] = test: Toxicity in mouse assessed as darkened blood at 60 to 80 mg/kg, po; assay type: organism-based; conditions: in vivo
Mus musculus [27] = test: Toxicity in mouse assessed as hypoactivity at 60 to 80 mg/kg, po; assay type: organism-based; conditions: in vivo
[28] = Ratio of fCmax associated with acute adverse effect in mouse at 100 to 200 mg/kg, ip to IC50 for PAK1/2-mediated phosphorylation of MEK1 at serine 298 in human EBC1 cells
[29] = Fraction unbound in mouse plasma at 100 to 200 mg/kg, ip; assay type: ADME, organism-based
Mus musculus [30] = test: fCmax associated with acute adverse effect in mouse at 100 to 200 mg/kg, ip; assay type: ADME, organism-based; conditions: in vivo; procedure, shortened: as §1
[31] = Cmax associated with acute adverse effect in mouse at 100 to 200 mg/kg, ip; assay type: ADME, organism-based; conditions: in vivo; procedure, shortened: as §2

SMILES: N[C@H]1CC[C@H](CNc2nccc(Nc3cc(C(F)(F)F)ccn3)n2)CC1
Ratio [7]: 1 | Cmax [8]: 26 µM | fraction unbound [9]: 0.063 | fCmax (Mus musculus [10]): 1.6 µM

SMILES: CNc1ncc2cc(-c3ccc(-n4cccc(C)c4=O)cc3C3CC3)c(=O)n(C[C@@H]3CNCCO3)c2n1
fraction unbound [11]: 0.025 | IC50 [1]: 15 µM | Cmax [12]: 63 µM | fCmax (Mus musculus [13]): 1.6 µM | Ki [3]: 0.95 µM | Ratio [14]: 1 | Ki [6]: 3.67 µM

Further lines, with some results ahead:

IC50 [1]: > 30 µM | fCmax (Mus musculus [2]): 5.7 µM | Ki [3]: 0.943 µM | Cmax [4]: 40 µM | fraction unbound [5]: 0.143 | Ki [6]: 2.3 µM
SMILES: CNc1ncc2cc(-c3ccc(-n4ccc(C)cc4=O)cc3Cl)c(=O)n(C[C@H]3CNCCO3)c2n1

fraction unbound [20]: 0.017
SMILES: CCn1c(=O)c(-c2ccc(-c3cncc(C)n3)cc2Cl)cc2cnc(NCCC3CCN(C)CC3)nc21
Cmax [15]: 4 µM | Activity (Mus musculus [16]): Toxic | Cmax [17]: 16 µM | fCmax (Mus musculus [18]): 0.27 µM | Activity (Rattus norvegicus [19]): Toxic | Activity (Rattus norvegicus [21]): Toxic | Activity (Rattus norvegicus [22]): Toxic | fCmax (Rattus norvegicus [23]): 0.076 µM | Activity (Rattus norvegicus [24]): Toxic | Activity (Mus musculus [25]): Toxic | Activity (Mus musculus [26]): Toxic | Activity (Mus musculus [27]): Toxic

fraction unbound [29]: 0.104 | IC50 [1]: 6 µM | Ki [3]: 0.372 µM | Ki [6]: 0.94 µM
SMILES: Cc1cncc(-c2ccc(-c3cc4cncnc4n(C[C@H]4CC[C@H](N)CC4)c3=O)c(Cl)c2)n1
Ratio [28]: 1 | fCmax (Mus musculus [30]): 6.1 µM | Cmax [31]: 59 µM
